# Compound activity from PubChem BioAssay.
# Hits are enriched below; roughly 1.1% of the tested compounds scored in any of these assays.
# Tb MetRS inh: Trypanosoma brucei MetRS inhibition. inhibition, % at 11.9 µM. purified T. brucei MetRS, ATP depletion, Kinase-Glo luminescence. hit rate 0.4% among 360,000;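 active = inhibition above a per-plate cutoff of the control wells' mean inhibition plus 3 SD, cut at about 5.5% in these data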;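 also: 0% = DMSO wells median and 100% = median of wells with control inhibitor compound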
#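 Material: parasite MetRS enzyme / Replication: singlicate, one well per compound / Signal: luminescence of leftover ATP / Schedule: 2 h aminoacylation at 25 °C after 15 min preincubation / Medium: HEPES-MgCl2-KCl buffer plus DTT, spermine, BSA, pyrophosphatase / Doses: 11.9 µM single point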
# Bfl-1 A1 inh: inhibitors of the anti-apoptotic protein A1, read as caspase activation | hit rate 0.066% among 330,000 | caspase activation, % (no concentration beside the values) | AID 2462 | MEF A1-2A-BIM cells, Caspase-Glo 3/7 luminescence, 3 h; percent of clofoctol response, vehicle zero;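 active = over half of replicate activation scores above 10%, or exactly half above 10 with the replicate mean above 10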
# NPR1 activator: GC-A (human) enzyme activation | P16066 | HEK293 GC-A cells, cGMP TR-FRET, EC30 ANP; 0% at EC30 ANP, 100% saturating ANP | activation, % at 10 µM | hit rate 0.14% among 370,000; in the data active = activation above about 40%
# SKN-1 block: blocks SKN-1 activity in C. elegans; C. elegans VP596 Pgst-4::GFP/RFP ratio, acrylamide-induced, 24 h; inhibition, % at 21.8 µM; hit rate 0.49% among 360,000; AID 624304;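 active = interference check ratio from 0.5 to 1.5 plus GFP to RFP signal ratio inhibition reaching or exceeding a fixed threshold, cut at about 30% in these data, passing the limit was not always enough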
# MT1-MMP act inh: blocks activation of human MT1-MMP | HT1080 RFP-PRO-GFP cells, GFP/RFP ratio fluorescence, overnight; percent of plate control window, DMSO zero | GFP/RFP ratio change, % at 20 µM | hit rate 0.061% among 360,000 | AID 651647;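 active = GFP/RFP ratio change of at least 30% with cell ATP level not reduced by more than half and red fluorescence within 50% of control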
#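 Material – HT1080 RFP-PRO-GFP cells · Control set – DMSO wells and RFP-L50D-GFP cells · Incubation – overnight cell settling, then overnight compound exposure, 37 °C, 5% CO2 · Compound dosing – single-point 20 µM compound, 1% DMSO · Read-out – GFP/RFP fluorescence ratio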
# NPR2 activator: GC-B (human) receptor activation. AID 1920062. HEK293-GC-B cells, CNP EC30, cGMP TR-FRET; 0% at EC30 CNP, 100% saturating CNP. hit rate 0.11% among 370,000. activation, % at 10 µM. P20594;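 active = activation at 10 µM reaching about 35% in either raw or pattern-adjusted values, limit read from the data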
# TbMetRS confirm: Trypanosoma brucei MetRS inhibition confirmed. hit rate 93% among 1,400. T. brucei MetRS enzyme, luminescence (ATP depletion). AID 624412. shares compounds with Tb MetRS inh. inhibition, % at 11.9 µM; in the data active = inhibition above about 7%
# Jurkat tox: Jurkat T cell cytotoxicity for MetRS hits; hit rate 12% among 1,400; Jurkat cells viability, ATP luminescence; inhibition, % at 8.3 µM; shares compounds with Tb MetRS inh; AID 624413; in the data active = inhibition above about 15%;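 also: 0% = vehicle and 100% = reference inhibitor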
# Tb MetRS inh FP: orthogonal test for Trypanosoma brucei MetRS inhibitors; shares compounds with Tb MetRS inh; hit rate 44% among 1,400; purified T. brucei MetRS, fluorescence polarization; inhibition, % at 11.9 µM; in the data active = inhibition above about 17%;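 also: 0% = vehicle wells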
# * = called active by the depositor; ? = inconclusive; nt = no result given.
SMILES,Tb MetRS inh,Bfl-1 A1 inh,NPR1 activator,SKN-1 block,MT1-MMP act inh,NPR2 activator,TbMetRS confirm,Jurkat tox,Tb MetRS inh FP
Cc1cc(C)n(CCC(=O)N/N=C/c2c(O)ccc3ccccc23)n1,6.5*,0,-1,12,-6,4,14*,87*,11
Brc1ccc2[nH]c3c(NCc4ccccn4)ncnc3c2c1,83*,1,5,-3,8,9,88*,3,79*
CCn1c(N)nc2c1c(=O)n(C)c(=O)n2C,0,-1,4,10,3,-2,nt,nt,nt
COc1ccc(OCC(=O)Nc2nc3ccccc3[nH]2)cc1,0,-1,-2,9,2,-7,nt,nt,nt
Cc1[nH]c2ccccc2c1/C=N/Nc1nc2ccccc2[nH]1,8.3*,-1,-2,-6,18,-8,29*,9,30*
Clc1ccc(OCc2nc(-c3ccncc3)no2)c(Cl)c1,5,-1,22,24,3,-7,nt,nt,nt
CN(C)C(=O)c1ccccc1Sc1ccc(Cl)cc1Cl,6.0*,-1,-2,4,0,-1,16*,-5,3
O=C1N(Cc2cccc(Cl)c2)C[C@@H]2C[C@@H](c3c[nH]c4ccccc34)N3CCC[C@@]123,5.9*,-1,-24,40,25,-13,11*,5,8
Cc1sc(-c2ccccn2)nc1OC(=O)c1ccc(F)cc1F,0,1,-2,4,-2,12,nt,nt,nt
O=C(OC12CCCN(C1)/C(=C/c1ccc(Cl)cc1)C2)c1ccc(Cl)cc1 (stereo not drawn),nt,nt,6,nt,nt,-1,nt,nt,nt
O=c1c2c([nH]c3ccc(Br)cc13)CCCC2,14*,2,5,22,-1,-4,27*,5,14
OC(CNc1ccccc1)COc1ccc(OCC(O)CNc2ccccc2)cc1 (stereo not drawn),-1,0,-3,-1,-3,-2,nt,nt,nt
C#CCOCCOCCOCCNc1nc(N2CCN(C(=O)Cn3cc(CCCN=C(N)N)nn3)CC2)nc(N2CCN(C(=O)[C@H](Cc3ccc(O)cc3)n3cc(CCO)nn3)CC2)n1,nt,nt,3,nt,nt,-1,nt,nt,nt
CCCCNS(=O)(=O)/C=C/c1cc(C)ccc1CNC(=O)OC(C)(C)C,nt,nt,-4,nt,nt,2,nt,nt,nt
Cn1c(SCCc2ccccc2)nnc1-c1ccco1,nt,nt,7,nt,nt,6,nt,nt,nt
Cc1ccc(S(=O)(=O)NCc2ccc3[nH]c(C)cc3c2)cc1,0,0,4,24,-2,-6,nt,nt,nt
C(=N\Nc1nc2ccccc2[nH]1)/c1c[nH]c2ccccc12,12*,-1,-10,9,13,-4,26*,13,47*
O=C(NCC1COc2ccccc2O1)c1ccc(-n2cncn2)c([N+](=O)[O-])c1 (stereo not drawn),19*,0,-7,4,3,-12,58*,-2,31*
O=C(c1cscn1)N1CCC(Oc2cccnc2)CC1,nt,nt,4,nt,nt,-4,nt,nt,nt
Cc1ccc2[nH]c(=O)c(CN(CC3CCCO3)C(=S)Nc3ccccc3)cc2c1 (stereo not drawn),6.1*,0,-2,-3,-10,-2,48*,6,27*
C1=C(CCNc2ncnc3c2[nH]c2ccccc23)CCCC1,79*,0,13,14,-11,21,97*,56*,76*
O=C(c1ccc([N+](=O)[O-])cc1)N(c1ccccn1)c1ccccn1,-1,1,2,-7,-3,0,nt,nt,nt
CC(=O)c1cccc(-c2ccnc3c2CC(C(=O)Nc2ccc(Cl)cc2)O3)c1 (stereo not drawn),19*,nt,-3,6,0,0,46*,21*,22*
O=C(NCc1nc2ccccc2[nH]1)c1cccc(S(=O)(=O)N2CCOCC2)c1,65*,0,0,14,2,-1,94*,7,58*
CCOC(=O)CSc1ccc(-c2nc3ccccc3[nH]2)cn1,9.2*,0,6,18,-7,9,19*,9,11
SMILES,Tb MetRS inh,Bfl-1 A1 inh,NPR1 activator,SKN-1 block,MT1-MMP act inh,NPR2 activator,TbMetRS confirm,Jurkat tox,Tb MetRS inh FP
O=C(CCCCCn1c(=S)[nH]c2ccc(Br)cc2c1=O)NCC1CCCO1 (stereo not drawn),1,?,1,13,-2,-7,nt,nt,nt
CC(C)(C)N1Cc2nnn(CC3CCCCC3)c2-c2ccccc2S1(=O)=O,nt,nt,-2,nt,nt,-3,nt,nt,nt
O=C(Cn1nnc2ccccc2c1=O)NCCc1ccccc1,0,0,0,3,-3,8,nt,nt,nt
Cc1cc2c(c(=O)n1CC1CCCO1)C(c1ccc3c(c1)OCO3)C(C#N)=C(N)O2 (stereo not drawn),60*,1,7,-5,-13,5,75*,-3,49*
O=C1NCCN/C1=C\C(=O)c1ccc(F)cc1,-1,0,18,-2,-1,-1,nt,nt,nt
CCCc1nc2c(=O)n(C)c(=O)nc-2n(C)n1,17*,nt,2,-8,-25,12,20*,73*,5
COc1cc(CNc2nc3ccccc3[nH]2)cc(OC)c1OC,16*,1,-1,-1,10,-1,32*,11,9
O=S(=O)(Nn1c(O)c(C=C2N=c3ccccc3=N2)sc1=S)c1ccccc1,55*,-1,-1,-8,1,-8,65*,-5,39*
O=C(CN1C2=NCCCN2c2ccccc21)c1ccc(Cl)cc1Cl,12*,1,-2,4,-2,-3,28*,12,13
O=C1[C@@H](C2CC2)[C@@H]2c3ccccc3C=NN2[C@@H]2c3ccccc3C=NN12,nt,nt,0,nt,nt,-6,nt,nt,nt
NS(=O)(=O)c1ccc(CCNC(=O)CCCCCn2c(=S)[nH]c3ccc(Br)cc3c2=O)cc1,17*,0,5,-5,1,-3,22*,0,14
C[C@H](O)[C@@H]1C(=O)N2CCc3c([nH]c4ccccc34)[C@@H]2C[C@@H]1N(C)C(=O)Nc1ccccc1,2,nt,8,3,-1,0,nt,nt,nt
O=C(c1ccncc1F)N1CCC(n2nnc3ncccc32)CC1,nt,nt,4,nt,nt,1,nt,nt,nt
Cc1cccc(NC(=O)CCNC(=O)c2ccc(Br)cc2)c1,31*,0,-2,6,-1,-6,56*,1,70*
COc1ccc(OCCn2c(N)nc3ccccc32)cc1,39*,0,-14,-12,8,-15,62*,0,32*
